In ChEMBL document CHEMBL1811806, “Synthesis and biological evaluation of 4β-acrylamidopodophyllotoxin congeners as DNA damaging agents” (2011):
The source made the active and inactive calls. No cut-off for these calls is given here.

What was measured:
ZR-75-1 = test: Cytotoxicity against human ZR-75-1 cells after 48 hrs by sulforhodamine B assay; type: functional; conditions: ZR-75-1, 48 h
Outline: (§1)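 SRB growth assay, 48 h continuous exposure. Cells grown in DMEM with 10% FBS and 2 mM L-glutamine, plated at densities set by doubling time, preincubated 24 h at 37 °C, 5% CO2. Four concentrations (0.1, 1, 10, 100 µM) in triplicate wells. TCA fixation, 0.4% SRB staining, absorbance at 540 nm against 690 nm reference. GI50 from time-zero-corrected growth; repeated three times.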

A549 = test: Cytotoxicity against human A549 cells after 48 hrs by sulforhodamine B assay; type: functional; conditions: A549, 48 h; outline: as §1
[1] = Cytotoxicity against human DWD cells after 48 hrs by sulforhodamine B assay; type: functional; outline: as §1
HOP-62 = test: Cytotoxicity against human HOP62 cells after 48 hrs by sulforhodamine B assay; type: functional; conditions: HOP-62, 48 h; outline: as §1
[2] = Cytotoxicity against human Gurav cells after 48 hrs by sulforhodamine B assay; type: functional; outline: as §1
MCF7 [3] = test: Induction of apoptosis in human MCF7 cells assessed as double-strand DNA breaks at 2 uM after 24 hrs measured as phosphorylation at ser-139 on H2AX protein by immunostaining relative to control; type: functional
Outline: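 MCF-7 cells on coverslips treated 24 h at 2 µM, fixed in 4% paraformaldehyde for 20 min at room temperature, blocked with 1% BSA for 60 min. Anti-γ-H2AX (Ser139) antibody at 1:100 for 2 h at room temperature, then FITC-conjugated anti-rabbit secondary for 1 h. Foci-positive cells scored as percentage against DMSO control.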

MCF7 [4] = test: Cell cycle arrest in human MCF7 cells assessed as accumulation at GO phase at 2 uM after 24 hrs by propidium iodide staining based flow cytometry (reference value: 6.09%); type: functional
MCF7 [5] = test: Cell cycle arrest in human MCF7 cells assessed as accumulation at G2/M phase at 2 uM after 24 hrs by propidium iodide staining based flow cytometry (reference value: 26.42%); type: functional
MCF7 [6] = test: Cell cycle arrest in human MCF7 cells assessed as accumulation at S phase at 2 uM after 24 hrs by propidium iodide staining based flow cytometry (reference value: 6.99%); type: functional
MCF7 [7] = test: Cell cycle arrest in human MCF7 cells assessed as accumulation at G1 phase at 2 uM after 24 hrs by propidium iodide staining based flow cytometry (reference value: 60.5%); type: functional
A2780 = test: Cytotoxicity against human A2780 cells after 48 hrs by sulforhodamine B assay; type: functional; conditions: A2780, 48 h; outline: as §1
MCF7 [8] = test: Cytotoxicity against human MCF7 cells after 48 hrs by sulforhodamine B assay; type: functional; conditions: MCF7, 48 h; outline: as §1
COLO 205 = test: Cytotoxicity against human COLO205 cells after 48 hrs by sulforhodamine B assay; type: functional; conditions: COLO 205, 48 h; outline: as §1
MCF7 [9] = test: Induction of apoptosis in human MCF7 cells assessed as single-strand DNA break at 2 uM after 24 hrs by comet assay relative to control; type: functional
Outline: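 Alkaline comet assay in MCF-7 cells after 24 h at 2 µM. Electrophoresis 20 min at 40 V in 0.5% TBE pH 8, SYBR Green I stain, fluorescence microscopy; percentage of cells with tails scored.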

MCF7 [10] = test: Cytotoxicity against human MCF7 cells at 2 to 4 uM after 24 hrs by MTT assay; type: functional, cell-based
Outline: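 MCF-7 cells in DMEM with 10% fetal calf serum and penicillin/streptomycin, seeded at 10,000 cells/well and incubated overnight. Treated at 2 and 4 µM for 24 h, then medium replaced with MTT and incubated 2 h at 37 °C. Formazan dissolved in extraction buffer and read at 570 nm.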

Structure (SMILES): COc1cc(/C(=C\c2ccc(O)cc2)C(=O)N[C@@H]2c3cc4c(cc3[C@@H](c3cc(OC)c(OC)c(OC)c3)[C@H]3C(=O)OC[C@@H]32)OCO4)cc(OC)c1OC
- GI50 (ZR-75-1): 2700 nM
- GI50 (A549): 2300 nM
- GI50 [1]: 2700 nM
- GI50 (HOP-62): 2600 nM
- GI50 [2]: 2700 nM

Structure (SMILES): COc1ccc(/C=C\c2cc(OC)c(OC)c(OC)c2)cc1O [COMBRETASTATIN A4]
- Activity (MCF7 [3]): 50%
- Activity (MCF7 [4]): 5.07%
- Activity (MCF7 [5]): 84.41%
- Activity (MCF7 [6]): 8.03%
- Activity (MCF7 [7]): 2.49%

Structure (SMILES): COc1cc(/C(=C\c2ccc(O)c([N+](=O)[O-])c2)C(=O)N[C@@H]2c3cc4c(cc3[C@@H](c3cc(OC)c(OC)c(OC)c3)[C@H]3C(=O)OC[C@@H]32)OCO4)cc(OC)c1OC
- GI50 (A2780): 2200 nM
- GI50 (MCF7 [8]): 2700 nM
- GI50 (ZR-75-1): 180 nM
- GI50 (COLO 205): 2000 nM
- GI50 [1]: < 100 nM
- GI50 (HOP-62): 190 nM
- GI50 [2]: 190 nM

Structure (SMILES): COc1cc(/C(=C\c2ccc([N+](=O)[O-])cc2)C(=O)N[C@@H]2c3cc4c(cc3[C@@H](c3cc(OC)c(OC)c(OC)c3)[C@H]3C(=O)OC[C@@H]32)OCO4)cc(OC)c1OC
- GI50 (A2780): 2600 nM
- GI50 (ZR-75-1): 2200 nM
- GI50 (COLO 205): 2100 nM
- GI50 [1]: 2400 nM
- GI50 (HOP-62): 2700 nM
- GI50 [2]: 2100 nM

Structure (SMILES): COc1cc([C@@H]2c3cc4c(cc3[C@@H](O[C@@H]3O[C@@H]5CO[C@@H](C)O[C@H]5[C@H](O)[C@H]3O)[C@H]3COC(=O)[C@H]23)OCO4)cc(OC)c1O [ETOPOSIDE]
- Activity (MCF7 [9]): 10%
- GI50 (A2780): 1300 nM
- Activity (MCF7 [3]): 70%
- Activity (MCF7 [4]): 7.54%
- GI50 (MCF7 [8]): 2100 nM
- GI50 (ZR-75-1): 200 nM
- Activity (MCF7 [5]): 62.86%
- GI50 (COLO 205): 130 nM
- GI50 (A549): 3080 nM
- GI50 [1]: 600 nM
- GI50 (HOP-62): 800 nM
- Activity (MCF7 [6]): 12.31%
- Activity (MCF7 [10]): Active
- GI50 [2]: 500 nM
- Activity (MCF7 [7]): 17.29%

Structure (SMILES): COc1cc([C@@H]2c3cc4c(cc3[C@H](O)[C@H]3COC(=O)[C@H]23)OCO4)cc(OC)c1OC [PODOFILOX]
- Activity (MCF7 [3]): inactive
- Activity (MCF7 [4]): 5.9%
- Activity (MCF7 [5]): 86.59%
- Activity (MCF7 [6]): 5.13%
- Activity (MCF7 [10]): inactive
- Activity (MCF7 [7]): 2.38%

Structure (SMILES): COc1ccc(F)c(/C=C(/C(=O)N[C@@H]2c3cc4c(cc3[C@@H](c3cc(OC)c(OC)c(OC)c3)[C@H]3C(=O)OC[C@@H]32)OCO4)c2cc(OC)c(OC)c(OC)c2)c1
- GI50 (ZR-75-1): 2700 nM
- GI50 [2]: 2500 nM

Structure (SMILES): COc1cccc2c1C(=O)c1c(O)c3c(c(O)c1C2=O)C[C@@](O)(C(=O)CO)C[C@@H]3O[C@H]1C[C@H](N)[C@H](O)[C@H](C)O1 [DOXORUBICIN]
- GI50 (A2780): < 100 nM
- GI50 (MCF7 [8]): 130 nM
- GI50 (ZR-75-1): 110 nM
- GI50 (COLO 205): < 100 nM
- GI50 (A549): < 100 nM
- GI50 [1]: < 100 nM
- GI50 (HOP-62): 150 nM
- GI50 [2]: < 100 nM

Structure (SMILES): COc1ccc(/C=C(/C(=O)N[C@@H]2c3cc4c(cc3[C@@H](c3cc(OC)c(OC)c(OC)c3)[C@H]3C(=O)OC[C@@H]32)OCO4)c2cc(OC)c(OC)c(OC)c2)cc1F
- GI50 (MCF7 [8]): 2700 nM
- GI50 (COLO 205): 2400 nM

Structure (SMILES): COc1cc(/C=C(/C(=O)N[C@@H]2c3cc4c(cc3[C@@H](c3cc(OC)c(OC)c(OC)c3)[C@H]3C(=O)OC[C@@H]32)OCO4)c2cc(OC)c(OC)c(OC)c2)ccc1O
- GI50 (ZR-75-1): 2900 nM
- GI50 (A549): 2400 nM
- GI50 (HOP-62): 2500 nM

Structure (SMILES): COc1cc(/C(=C\c2cccc([N+](=O)[O-])c2)C(=O)N[C@@H]2c3cc4c(cc3[C@@H](c3cc(OC)c(OC)c(OC)c3)[C@H]3C(=O)OC[C@@H]32)OCO4)cc(OC)c1OC
- GI50 (A2780): 2500 nM
- GI50 (MCF7 [8]): 2700 nM
- GI50 (A549): 2400 nM
- GI50 [1]: < 100 nM
- GI50 (HOP-62): 170 nM
- GI50 [2]: 2100 nM

Structure (SMILES): COc1ccc(/C=C(/C(=O)N[C@@H]2c3cc4c(cc3[C@@H](c3cc(OC)c(OC)c(OC)c3)[C@H]3C(=O)OC[C@@H]32)OCO4)c2cc(OC)c(OC)c(OC)c2)cc1[N+](=O)[O-]
- GI50 (A2780): 2500 nM
- GI50 (ZR-75-1): 2200 nM
- GI50 (COLO 205): 2700 nM
- GI50 [1]: 2900 nM
- GI50 (HOP-62): 2300 nM
- GI50 [2]: 2600 nM

Structure (SMILES): COc1ccccc1/C=C(/C(=O)N[C@@H]1c2cc3c(cc2[C@@H](c2cc(OC)c(OC)c(OC)c2)[C@H]2C(=O)OC[C@@H]21)OCO3)c1ccccc1[N+](=O)[O-]
- Activity (MCF7 [10]): Active

Structure (SMILES): COc1ccccc1/C(=C\c1ccc([N+](=O)[O-])cc1)C(=O)O
- Activity (MCF7 [9]): 20%
- Activity (MCF7 [3]): 30%
- Activity (MCF7 [4]): 3.07%
- Activity (MCF7 [5]): 20.12%
- Activity (MCF7 [6]): 10.53%
- Activity (MCF7 [10]): inactive
- Activity (MCF7 [7]): 66.28%

Structure (SMILES): COc1ccc(/C=C(/C(=O)N[C@@H]2c3cc4c(cc3[C@@H](c3cc(OC)c(OC)c(OC)c3)[C@H]3C(=O)OC[C@@H]32)OCO4)c2cc(OC)c(OC)c(OC)c2)c(F)c1
- GI50 (A2780): 2700 nM
- GI50 (MCF7 [8]): 2400 nM
- GI50 (ZR-75-1): 2500 nM
- GI50 (A549): 2100 nM
- GI50 [1]: 190 nM
- GI50 (HOP-62): 170 nM
- GI50 [2]: 180 nM

Structure (SMILES): COc1cccc(/C=C(/C(=O)N[C@@H]2c3cc4c(cc3[C@@H](c3cc(OC)c(OC)c(OC)c3)[C@H]3C(=O)OC[C@@H]32)OCO4)c2cc(OC)c(OC)c(OC)c2)c1
- GI50 (A2780): < 100 nM
- Activity (MCF7 [4]): 4.83%
- GI50 (MCF7 [8]): < 100 nM
- GI50 (ZR-75-1): 180 nM
- Activity (MCF7 [5]): 36.35%
- GI50 (A549): 2700 nM
- GI50 [1]: 2200 nM
- GI50 (HOP-62): 180 nM
- Activity (MCF7 [6]): 6.43%
- Activity (MCF7 [10]): Active
- GI50 [2]: 2100 nM
- Activity (MCF7 [7]): 52.49%

Structure (SMILES): COc1cc(/C=C(/C(=O)N[C@@H]2c3cc4c(cc3[C@@H](c3cc(OC)c(OC)c(OC)c3)[C@H]3C(=O)OC[C@@H]32)OCO4)c2cc(OC)c(OC)c(OC)c2)ccc1F
- GI50 (ZR-75-1): 2200 nM
- GI50 (HOP-62): 2500 nM
- GI50 [2]: 2400 nM

Structure (SMILES): COc1ccc(/C=C(/C(=O)N[C@@H]2c3cc4c(cc3[C@@H](c3cc(OC)c(OC)c(OC)c3)[C@H]3C(=O)OC[C@@H]32)OCO4)c2cc(OC)c(OC)c(OC)c2)cc1O
- GI50 (A549): 2900 nM
- GI50 (HOP-62): 2900 nM

Structure (SMILES): COc1ccccc1/C=C(/C(=O)N[C@@H]1c2cc3c(cc2[C@@H](c2cc(OC)c(OC)c(OC)c2)[C@H]2C(=O)OC[C@@H]21)OCO3)c1ccc([N+](=O)[O-])cc1
- Activity (MCF7 [10]): Active

Structure (SMILES): COc1ccc(/C=C(/C(=O)N[C@@H]2c3cc4c(cc3[C@@H](c3cc(OC)c(OC)c(OC)c3)[C@H]3C(=O)OC[C@@H]32)OCO4)c2cc(OC)c(OC)c(OC)c2)cc1
- GI50 (A2780): 2500 nM
- GI50 (MCF7 [8]): 2900 nM
- GI50 (ZR-75-1): 2900 nM
- GI50 (COLO 205): 170 nM
- GI50 [1]: 2300 nM
- GI50 [2]: 2200 nM
